Reference: ChEMBL document CHEMBL1140137, “Synthesis, ex vivo evaluation, and radiolabeling of potent 1,5-diphenylpyrrolidin-2-one cannabinoid subtype-1 receptor ligands as candidates for in vivo imaging” (J Med Chem, 2008)

Key:
[1] = Drug uptake in Sprague-Dawley rat frontal cerebral cortex at 30 μg/kg, iv after 0.25 hrs
[2] = Drug uptake in Rimonabant pretreated Sprague-Dawley rat CB1 rich frontal cerebral cortex at […], iv after 0.25 hrs; assay type: ADME, organism-based; parameters: route intravenous; conditions: read-out: Drug uptake
Outline: (§1)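 Adult male Sprague-Dawley rats (225–250 g) were used, three per time point. […] Ligand was dosed at 30 μg/kg i.v. in intralipid/1% AcOH diluted with water. Frontal cortex was taken at 0.25–8 h, homogenized in MeCN/0.1% HCO2H, centrifuged, and the supernatant quantified by LC-MS (ng/g).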

[3] = Drug uptake in Sprague-Dawley rat frontal cerebral cortex at 30 μg/kg, iv after 8 hrs
[4] = biological target: Cannabinoid receptor 2 (Homo sapiens) (UniProt P34972); assay: Antagonist activity at human CB2 receptor in Sf9 cells assessed as GTPgammaS binding; assay type: functional, cell-based
Outline: (§2)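 GTPγ35S binding was read by anti-Gi antibody-capture scintillation proximity assay. Membranes came from CHO cells expressing human CB1 and from Sf9 cells expressing human CB2. Antagonist dose-responses were run against methanandamide at 80% efficacious dose. Kb = IC50/(1+[agonist]/EC50), with four-parameter fits. Values are the mean ± SEM of at least three independent determinations. Selectivity was taken from the CB1 and CB2 Kb values.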

Homo sapiens = species on record: Homo sapiens; assay: Selectivity for human CB1 receptor over human CB2 receptor
Outline: as §2

[5] = Drug uptake in Sprague-Dawley rat frontal cerebral cortex at 30 μg/kg, iv after 0.5 hrs
[6] = Drug uptake in Rimonabant pretreated Sprague-Dawley rat CB1 rich frontal cerebral cortex at […], iv after 8 hrs; assay type: ADME, organism-based; parameters: route intravenous; conditions: read-out: Drug uptake
Outline: as §1

Chain of Cannabinoid receptor 2 (Homo sapiens) (P34972 whole entry): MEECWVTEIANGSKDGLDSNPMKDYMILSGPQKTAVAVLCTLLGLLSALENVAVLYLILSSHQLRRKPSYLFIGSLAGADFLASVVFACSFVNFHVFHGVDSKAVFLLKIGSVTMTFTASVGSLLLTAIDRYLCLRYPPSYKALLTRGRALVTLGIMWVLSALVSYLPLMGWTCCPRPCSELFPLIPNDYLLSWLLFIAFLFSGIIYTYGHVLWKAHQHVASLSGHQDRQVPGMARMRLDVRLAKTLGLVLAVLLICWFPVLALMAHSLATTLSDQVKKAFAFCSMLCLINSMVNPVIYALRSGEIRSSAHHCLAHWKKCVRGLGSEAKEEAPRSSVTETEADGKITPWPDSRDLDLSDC

concentration at 0.25 h [1] [ng/g] | concentration at 0.25 h [2] [ng/g] | concentration at 8 h [3] [ng/g] | Kb [4] [µM] | Selectivity ratio (Homo sapiens) | concentration at 0.5 h [5] [ng/g] | concentration at 8 h [6] [ng/g] | Compound
39 | 11.5 | 8.5 | – | – | – | – | COc1cccc([C@H]2C[C@@H](N[C@H](C)c3ccccc3)C(=O)N2c2ccc(C(F)(F)F)cc2)c1 [MEPPEP]
22 | 6.5 | 0.7 | > 8.26 | > 19500 | – | – | C[C@@H](N[C@@H]1C[C@H](c2cccc(OCCF)c2)N(c2ccc(C(F)(F)F)cc2)C1=O)c1ccccc1
– | 9.7 | 8.2 | 0.669 | 3580 | 39.3 | – | C[C@@H](N[C@@H]1C[C@H](c2cccc(OCF)c2)N(c2ccc(C(F)(F)F)cc2)C1=O)c1ccccc1
– | 17.3 | 10.5 | 0.466 | 2160 | 48 | 0.8 | COc1cccc([C@H]2C[C@@H](N[C@H](C)c3ccc(F)cc3)C(=O)N2c2ccc(C(F)(F)F)cc2)c1
